ChEMBL document CHEMBL1137007, “Synthesis of 4-substituted pyrido[2,3-d]pyrimidin-4(1H)-one as analgesic and anti-inflammatory agents” (Bioorg Med Chem Lett, 2009)

How the values were obtained:
Rattus norvegicus [1] = assay: Antiinflammatory activity in rat assessed as inhibition of carrageenan-induced paw oedema at 10 mg/kg, po after 1 hr; format: functional; parameters: scale not given: the % may be the effect or the level left
Procedure, shortened: (§1)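 Rats, six per group, were dosed orally (10 or 20 mg/kg, suspension in 1% carboxymethyl cellulose) before carrageenan paw injection. Paw volume was read by mercury-displacement plethysmography just before and 30 min, 1, 2 and 3 h after carrageenan. %inhibition = 100[1 − (a − x)/(b − y)], with the test group's pre/post volumes set against the vehicle control group's. Reported as mean ± SEM (n = 6) with ANOVA.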

Mus musculus [2] = assay: Analgesic activity in Wister albino mice at 20 mg/kg, po after 3 hrs by tail-flick test
Mus musculus [3] = assay: Analgesic activity in Wister albino mice at 10 mg/kg, po after 30 mins by tail-flick test
Mus musculus [4] = assay: Analgesic activity in Wister albino mice at 20 mg/kg, po after 1 hr by tail-flick test
Rattus norvegicus [5] = assay: Antiinflammatory activity in rat assessed as inhibition of carrageenan-induced paw oedema at 20 mg/kg, po after 1 hr; format: functional; parameters: scale not given: the % may be the effect or the level left; procedure, shortened: as §1
Rattus norvegicus [6] = assay: Antiinflammatory activity in rat assessed as inhibition of carrageenan-induced paw oedema at 20 mg/kg, po after 30 mins; format: functional; parameters: scale not given: the % may be the effect or the level left; procedure, shortened: as §1
Mus musculus [7] = assay: Analgesic activity in Wister albino mice at 20 mg/kg, po after 2 hrs by tail-flick test
Mus musculus [8] = assay: Analgesic activity in Wister albino mice at 10 mg/kg, po after 2 hrs by tail-flick test
Rattus norvegicus [9] = assay: Antiinflammatory activity in rat assessed as inhibition of carrageenan-induced paw oedema at 10 mg/kg, po after 30 mins; format: functional; parameters: scale not given: the % may be the effect or the level left; procedure, shortened: as §1
Rattus norvegicus [10] = assay: Toxicity in Wistar albino rat assessed as ulcer index at 20 mg/kg, ip administered once daily for 3 days; format: organism-based; parameters: dose 20 mg/kg, route intraperitoneal; settings: in vivo, 72 h
Procedure, shortened: (§2)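 Wistar albino rats of either sex (150–200 g), six per group, housed at 25 °C, 45–55% RH, 12-h light/dark cycle and acclimatized one week. Dosing was intraperitoneal as a suspension in 10% v/v Tween-80, with a vehicle-only control group. Animals were fasted 36 h, then pylorus-ligated (Shay method) on day 4 and sacrificed 4 h later for ulcer index. Values are mean ± SEM (n = 6), analysed by one-way ANOVA.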

Mus musculus [11] = assay: Analgesic activity in Wister albino mice at 10 mg/kg, po after 1 hr by tail-flick test
Rattus norvegicus [12] = assay: Antiinflammatory activity in rat assessed as inhibition of carrageenan-induced paw oedema at 20 mg/kg, po after 3 hrs; format: functional; parameters: scale not given: the % may be the effect or the level left; procedure, shortened: as §1
Rattus norvegicus [13] = assay: Antiinflammatory activity in rat assessed as inhibition of carrageenan-induced paw oedema at 10 mg/kg, po after 3 hrs; format: functional; parameters: scale not given: the % may be the effect or the level left; procedure, shortened: as §1
Rattus norvegicus [14] = assay: Antiinflammatory activity in rat assessed as inhibition of carrageenan-induced paw oedema at 20 mg/kg, po after 2 hrs; format: functional; parameters: scale not given: the % may be the effect or the level left; procedure, shortened: as §1
Rattus norvegicus [15] = assay: Antiinflammatory activity in rat assessed as inhibition of carrageenan-induced paw oedema at 10 mg/kg, po after 2 hrs; format: functional; parameters: scale not given: the % may be the effect or the level left; procedure, shortened: as §1
Mus musculus [16] = assay: Analgesic activity in Wister albino mice at 20 mg/kg, po after 30 mins by tail-flick test
Mus musculus [17] = assay: Analgesic activity in Wister albino mice at 10 mg/kg, po after 3 hrs by tail-flick test
Mus musculus [18] = assay: Analgesic activity in Wister albino mouse at 20 mg/kg, po after 1 hr by tail-flick test
Rattus norvegicus [19] = assay: Toxicity in Wistar albino rat assessed as ulcer index at 200 mg/kg, ip administered once daily for 3 days; format: organism-based; parameters: dose 200 mg/kg, route intraperitoneal; settings: in vivo, 72 h; procedure, shortened: as §2

Structure (SMILES) | Activity (Rattus norvegicus [1]) [%] | Activity (Mus musculus [2]) [%] | Activity (Mus musculus [3]) [%] | Activity (Mus musculus [4]) [%] | Activity (Rattus norvegicus [5]) [%] | Activity (Rattus norvegicus [6]) [%] | Activity (Mus musculus [7]) [%] | Activity (Mus musculus [8]) [%] | Activity (Rattus norvegicus [9]) [%] | UI (Rattus norvegicus [10]) | Activity (Mus musculus [11]) [%] | Activity (Rattus norvegicus [12]) [%] | Activity (Rattus norvegicus [13]) [%] | Activity (Rattus norvegicus [14]) [%] | Activity (Rattus norvegicus [15]) [%] | Activity (Mus musculus [16]) [%] | Activity (Mus musculus [17]) [%] | Activity (Mus musculus [18]) [%] | UI (Rattus norvegicus [19])
Nc1ncnc2nc3[nH]c(=S)[nH]c(=O)c3c(-c3ccc(N4CCOCC4)cc3)c12 | 40 | 36 | 38 | 57 | 47 | 43 | 58 | 46 | 35 | 0.7 | 43 | 38 | 30 | 49 | 42 | 55 | 27 | – | –
CN1CCN(c2ccc(-c3c4c(N)ncnc4nc4[nH]c(=S)[nH]c(=O)c34)cc2)CC1 | 37 | 43 | 39 | 58 | 48 | 43 | 58 | 45 | 35 | 0.69 | 43 | 38 | 31 | 50 | 38 | 50 | 36 | – | –
N=c1sc(=S)[nH]c2nc3[nH]c(=S)[nH]c(=O)c3c(-c3ccc(N4CCCCC4)cc3)c12 | 38 | 39 | 38 | 53 | 40 | 37 | 56 | 48 | 33 | 0.73 | 42 | 33 | 25 | 46 | 39 | 51 | 34 | – | –
Nc1ncnc2nc3[nH]c(=S)[nH]c(=O)c3c(-c3ccc(N4CCCCC4)cc3)c12 | 39 | 38 | 41 | 57 | 45 | 42 | 59 | 52 | 33 | 0.58 | 49 | 39 | 32 | 48 | 40 | 55 | 32 | – | –
N#Cc1c(N)nc2[nH]c(=S)[nH]c(=O)c2c1-c1ccc(N2CCOCC2)cc1 | 48 | 43 | 45 | 63 | 61 | 50 | 66 | 53 | 41 | 0.54 | 47 | 47 | 36 | 63 | 50 | 59 | 31 | – | –
CN1CCN(c2ccc(-c3c(C#N)c(N)nc4[nH]c(=S)[nH]c(=O)c34)cc2)CC1 | 40 | 52 | 53 | 68 | 55 | 48 | 72 | 64 | 39 | 0.51 | 60 | 37 | 31 | 60 | 46 | 67 | 44 | – | –
N=c1sc(=S)[nH]c2nc3[nH]c(=S)[nH]c(=O)c3c(-c3ccc(N4CCOCC4)cc3)c12 | 28 | 44 | 39 | 53 | 34 | 30 | 56 | 44 | 25 | 0.89 | 41 | 30 | 21 | 42 | 31 | 49 | 32 | – | –
N#Cc1c(N)nc2[nH]c(=S)[nH]c(=O)c2c1-c1ccc(N2CCCCC2)cc1 | 37 | 47 | 46 | – | 49 | 45 | 69 | 55 | 35 | 0.58 | 51 | 36 | 29 | 51 | 45 | 63 | 39 | 64 | –
CC(=O)Oc1ccccc1C(=O)O [ASPIRIN] | – | – | – | – | – | – | – | – | – | – | – | – | – | – | – | – | – | – | 1.73
O=C([O-])Cc1ccccc1Nc1c(Cl)cccc1Cl.[Na+] [DICLOFENAC SODIUM] | 38 | 39 | 37 | 55 | 52 | 45 | 62 | 45 | 32 | 1.65 | 43 | 42 | 33 | 60 | 39 | 46 | 33 | – | –
